mABHD4 FP: ABHD4 inhibitors, primary screen, biochemical, fluorescence polarization, mouse; inhibition, % at 8.92 µM; AID 720543, 2013; 370,000 compounds, 0.54% hits; purified mABHD4, FP-Rh probe fluorescence polarization;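 active = inhibition exceeding the mean over every tested compound plus 3 SD, cut at about 30% in these data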;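 also: 0% = plate median of compound wells and 100% = S159A mutant with DMSO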
Target sequence (Q8VD66 whole entry, looked up): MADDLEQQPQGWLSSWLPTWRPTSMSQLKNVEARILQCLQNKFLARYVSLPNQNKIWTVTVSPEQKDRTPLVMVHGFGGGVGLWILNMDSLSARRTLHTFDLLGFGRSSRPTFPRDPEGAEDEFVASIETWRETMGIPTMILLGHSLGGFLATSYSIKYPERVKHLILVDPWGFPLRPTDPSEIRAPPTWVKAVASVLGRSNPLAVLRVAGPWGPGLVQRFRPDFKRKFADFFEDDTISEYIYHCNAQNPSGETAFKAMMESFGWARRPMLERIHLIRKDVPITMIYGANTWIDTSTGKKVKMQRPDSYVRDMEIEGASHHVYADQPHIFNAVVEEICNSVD
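system = mouse ABHD4 enzyme, wild type | medium = HEPES pH 7.0, NaCl, Pluronic buffer | also added = FP-Rh probe | incubation = Enzyme–compound pre-incubation 45 min, then probe 60 min, both 25 °C | technique = fluorescence polarization, excitation 525 nm, emission 598 nm, BODIPY TMR filters | controls = S159A mutant high control, sample median low control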
TDP2 absorb: human TDP2 enzyme inhibitors, primary screen, biochemical, epi absorbance, recombinant enzyme; Tyrosyl-DNA phosphodiesterase 2 (Homo sapiens), O95551; T5PNP hydrolysis, p-nitrophenol absorbance 415 nm; inhibition, % at 12.8 µM; 370,000 compounds, 0.34% hits; AID 720702, 2013;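 active = inhibition above the mean of all tested compounds plus 3 SD, set per campaign, cut at about 25% in these data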;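 also: 0% = DMSO with enzyme and 100% = buffer with substrate but no TDP2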
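Material: recombinant human TDP2; quantity: TDP2 enzyme at 120 nM final; medium: Tris-HCl pH 7.5 with MgCl2; compound: single concentration, 12.8 µM nominal, with 1% DMSO; incubation: 2 h enzyme incubation at 37 °C; signal: epi absorbance; measure: percent inhibition; benchmarks: high control without enzyme, low control DMSO plus TDP2; repeats: singlicate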
SIAE primary: human SIAE inhibitors, primary screen, biochemical, fluorescence polarization, FP-Rh probe, 1536-well HTS. 370,000 compounds, 0.69% hits. inhibition, % at 9.66 µM. Sialate O-acetylesterase (Homo sapiens), Q9HAT2. AID 1053197, 2014. SIAE FP-Rh probe binding;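 active = inhibition above a cutoff: mean of compounds within the control limits plus 3 SD of those, cut at about 17% in these data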;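 also: 0% = plate median of compound wells and 100% = probe without SIAE protein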
HTRA1 inh: HTRA1 serine protease inhibitors, primary screen, biochemical, fluorescence polarization, HTS. recombinant HTRA1, FP-rhodamine activity-based probe. inhibition, % at 5.96 µM. 340,000 compounds, 0.5% hits. AID 504803, 2011; in the data active = inhibition above about 36%;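 also: 0% = enzyme with DMSO and 100% = wells lacking enzyme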
TCR-CD3 inh: inhibitors of human TCR-CD3 interaction, primary screen, biochemical, fluorescence, TAMRA-labeled TCR probe. 360,000 compounds, 0.37% hits. inhibition, % at 9.4 µM. T-cell receptor (TCR). AID 651800, 2012; in the data active = inhibition above about 19%;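 also: recombinant mutant TCR 2C K166C tagged with TAMRA read by polarization; 0% = receptor in buffer alone and 100% = receptor with positive control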
LEDGF integ inh: blockers of LEDGF/p75-dependent integrase strand transfer – biochemical, TR-FRET, high throughput, primary screen | TR-FRET IN-LEDGF/p75 DNA integration, Eu/Cy5 | AID 743269, 2014 | 370,000 compounds, 0.64% hits | HIV-1 integrase (with human LEDGF/p75) | inhibition, % at 3.7 µM;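 active = inhibition above the screen-wide mean plus 3 SD, cut at about 13% in these data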;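 also: signal is the Cy5 over europium emission ratio at 671 and 618 nm; 0% = plate median of compound wells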
IN multimer up: HIV-1 IN multimer formation enhancers, counter-screen for LEDGF/p75 integration inhibitor project, biochemical, TR-FRET; 2,000 compounds, 17% hits; activation, % at 7.7 µM; TR-FRET HIV-1 integrase multimerization; shares compounds with LEDGF integ inh; in the data active = activation above about 8.9%
TR-FRET interf: TR-FRET optical interference artefacts, confirmation, artefact control for LEDGF/p75-dependent integration inhibitor project, biochemical, HIV-1 IN multimerization. shares compounds with LEDGF integ inh. TR-FRET optical interference counterscreen. inhibition, % at 7.7 µM. 2,000 tested, under 10 active. AID 1053135, 2014;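 active = inhibition above the mean over all tested compounds plus 3 SD, which no compound reached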;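 also: 0% = integrase with antibodies and DMSO and 100% = antibodies without integrase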
IN-LEDGF confirm: inhibitors of HIV-1 IN-LEDGF/p75 DNA integration, confirmation, biochemical, TR-FRET; shares compounds with LEDGF integ inh; TR-FRET LEDGF/p75-dependent HIV-1 integration; inhibition, % at 3.7 µM; 2,000 compounds, 36% hits; in the data active = inhibition above about 14%
The depositor's hits bear a star. An excerpt weighted towards active compounds, which were near 2.2% of everything screened.

Screening COCCNC(=O)c1onc(CSc2cccc(OC)c2)c1C(=O)NCCOC returned mABHD4 FP 1, TDP2 absorb 7, SIAE primary -1, HTRA1 inh -9, TCR-CD3 inh 4 and LEDGF integ inh -3.
O=C(CSc1nnc(COc2ccccc2)n1Cc1ccco1)NCc1ccco1 was read as mABHD4 FP -2, TDP2 absorb -11, SIAE primary -2, HTRA1 inh -2, TCR-CD3 inh 8, LEDGF integ inh 28*, IN multimer up 5, TR-FRET interf -23 and IN-LEDGF confirm 19*.
`COc1cccc(/C=N/N2CCOCC2)c1O` gave mABHD4 FP 4, TDP2 absorb 0, SIAE primary 3, HTRA1 inh 6, TCR-CD3 inh 7 and LEDGF integ inh 1.
For C=CCN(c1ccccc1Cl)S(=O)(=O)c1cccc(C(=O)NCCc2ccc(OC)cc2)c1 the results were mABHD4 FP -14, TDP2 absorb 9, SIAE primary -4, HTRA1 inh -46, TCR-CD3 inh 1, LEDGF integ inh 90*, IN multimer up -1, TR-FRET interf 2 and IN-LEDGF confirm -9.
For N#Cc1[nH]nc2nc[nH]c(=O)c12 the results were mABHD4 FP 6, TDP2 absorb 6, SIAE primary -1, TCR-CD3 inh -2 and LEDGF integ inh 4.
For CN(CCc1ccccc1)C(=O)c1ccc(NC(=O)Cc2cccc(NC(=O)C3CCN(C(=O)c4ccccc4)CC3)c2)cc1 the results were mABHD4 FP -2, TDP2 absorb 0, SIAE primary 4, HTRA1 inh -28, TCR-CD3 inh 1, LEDGF integ inh 21*, IN multimer up -3, TR-FRET interf 13 and IN-LEDGF confirm 1.
Screening Cc1coc2c1c(C)cc1oc(=O)c(Cc3ccccc3)c(C)c12 returned mABHD4 FP 2, TDP2 absorb 7, SIAE primary -4, HTRA1 inh -7, TCR-CD3 inh 7, LEDGF integ inh 15*, IN multimer up -4, TR-FRET interf 20 and IN-LEDGF confirm 4.
`N#Cc1nc(COc2ccccc2Cl)oc1N1CCCC1` gave mABHD4 FP 3, TDP2 absorb 4, SIAE primary 0, HTRA1 inh -3, TCR-CD3 inh 1, LEDGF integ inh 19*, IN multimer up 1, TR-FRET interf -4 and IN-LEDGF confirm -7.
For Cc1ccc(-n2nc3c(c2NC(=O)C(C)(C)C)CSC3)c(C)c1 the results were mABHD4 FP 3, TDP2 absorb -8, SIAE primary -7, HTRA1 inh -17, TCR-CD3 inh -7 and LEDGF integ inh -2.
Screening CCOC(=O)N1CCN(c2ncnc3c2[nH]c2ccc(OC)cc23)CC1 returned mABHD4 FP 10, TDP2 absorb -3, SIAE primary 9, HTRA1 inh 9, TCR-CD3 inh -2 and LEDGF integ inh -2.
Screening COCC1CN(CCc2ccc(F)cc2)S(=O)(=O)c2c(F)cccc2O1 (configuration not stated) returned mABHD4 FP -10, TDP2 absorb -3, SIAE primary 1, TCR-CD3 inh 2, LEDGF integ inh 18*, IN multimer up 1, TR-FRET interf -2 and IN-LEDGF confirm 0.
`CCOc1ccc(NC(=O)CN(C)C(=O)c2cc3c(s2)CCC3)cc1OCC` gave mABHD4 FP 3, TDP2 absorb -1, SIAE primary 8, HTRA1 inh 7, TCR-CD3 inh 6, LEDGF integ inh 16*, IN multimer up 14*, TR-FRET interf -69 and IN-LEDGF confirm 18*.
O=C(CN1CCN(c2ccc(Cl)cc2)CC1)Nc1cccc(F)c1 was read as mABHD4 FP 1, TDP2 absorb -6, SIAE primary -3, HTRA1 inh -2, TCR-CD3 inh 8, LEDGF integ inh 32*, IN multimer up 0, TR-FRET interf -1 and IN-LEDGF confirm -4.
CCn1c(CSc2nc3ccccc3s2)nnc1SCC(=O)c1ccc(Cl)cc1 was read as mABHD4 FP -1, TDP2 absorb 0, SIAE primary -1, HTRA1 inh -10, TCR-CD3 inh -3 and LEDGF integ inh -1.
Screening CCc1nc2c(OCC3COc4ccccc4O3)cccn2c1N(C)C(=O)c1cccc(OC)c1 (configuration not stated) returned mABHD4 FP 0, TDP2 absorb -5, SIAE primary 3, TCR-CD3 inh 1, LEDGF integ inh 20*, IN multimer up 1, TR-FRET interf -6 and IN-LEDGF confirm 0.
Screening O=CNc1cc(-c2ccoc2)cn2c(-c3ccc(F)cc3)cnc12 returned mABHD4 FP 24, TDP2 absorb 3, SIAE primary 5, TCR-CD3 inh 0, LEDGF integ inh 14*, IN multimer up 0, TR-FRET interf -2 and IN-LEDGF confirm 12.
Screening O=[N+]([O-])c1ccc(/C=[N+](\[O-])[C@@H]2CCCC[C@@H]2/[N+]([O-])=C/c2ccc([N+](=O)[O-])o2)o1 returned mABHD4 FP 21, TDP2 absorb 5, SIAE primary 0, HTRA1 inh -1, TCR-CD3 inh 5, LEDGF integ inh 19*, IN multimer up -1, TR-FRET interf 2 and IN-LEDGF confirm 34*.
`CC(=O)NC1C(=O)N(CCN2CCOCC2)c2ccc(C)cc21` (configuration not stated) gave HTRA1 inh 1.

Source: PubChem
